# Source: PubChem BioAssay (Sanford-Burnham Center for Chemical Genomics)
# SENP8 block-1 = SENP8 protease inhibitors, primary screen, biochemical, luminescence; hit rate 1.2% among 330,000; Sentrin-specific protease 8 (Homo sapiens), Q96LD8; purified SENP8, Z-RLRGG-aminoluciferin cleavage; inhibition, % at 10 µM; in the data active = inhibition above about 50%
# SENP8 block-2 = human SENP8 protease inhibitors, primary screen, biochemical, fluorescence, Nedd8 protein substrate, uHTS; Sentrin-specific protease 8 (Homo sapiens), Q96LD8; recombinant SENP8; inhibition, % at 20 µM; hit rate 0.64% among 360,000; in the data active = inhibition mostly above about 40%, no sharp cut-off; inactive = mostly below about 27%
# SENP6 block = SENP6 protease inhibitors, primary screen, biochemical, luminescence, uHTS; Sentrin-specific protease 6 (Homo sapiens), Q9GZR1; Recombinant SENP6 catalytic domain, aminoluciferin luminescence; inhibition, % at 10 µM; hit rate 1.8% among 330,000;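 active = inhibition above about 50% at the single tested dose, limit read from the data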
# SENP1 inh = human SENP1 catalytic domain inhibitors, primary screen, biochemical, FRET, uHTS; Sentrin-specific protease 1 (Homo sapiens), Q9P0U3; recombinant SENP1 catalytic domain, CyPet-SUMO1-YPet FRET cleavage; inhibition, % at 10 µM; hit rate 0.21% among 360,000;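 active = inhibition at least 30% at 10 µM, raw YFP signal under a set limit, fluorescence ratio 0.5 to 1.5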
#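 Controls: no-enzyme wells low, DMSO-plus-enzyme wells high control. Test system: human recombinant His6-tagged SENP1 catalytic domain enzyme. Reagent: SFCypet-SUMO1-SFYpet FRET protein substrate, 25 nM final. Doses: one dose per compound, 10 µM, 0.5% DMSO. Detection: FRET, CFP and YFP emission. Timing: 50 min reaction at room temperature.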
# SENP7 block = SENP7 protease inhibitors, primary screen, biochemical, luminescence, uHTS; recombinant SENP7, Z-RLRGG-aminoluciferin luminescence, 40 min; hit rate 1.5% among 330,000; inhibition, % at 5 µM; Sentrin-specific protease 7 (Homo sapiens), Q9BQF6;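 active = inhibition above about 50% at the single test dose, limit read from the data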
# Target sequence (Q9BQF6 706-1050 limits assumed): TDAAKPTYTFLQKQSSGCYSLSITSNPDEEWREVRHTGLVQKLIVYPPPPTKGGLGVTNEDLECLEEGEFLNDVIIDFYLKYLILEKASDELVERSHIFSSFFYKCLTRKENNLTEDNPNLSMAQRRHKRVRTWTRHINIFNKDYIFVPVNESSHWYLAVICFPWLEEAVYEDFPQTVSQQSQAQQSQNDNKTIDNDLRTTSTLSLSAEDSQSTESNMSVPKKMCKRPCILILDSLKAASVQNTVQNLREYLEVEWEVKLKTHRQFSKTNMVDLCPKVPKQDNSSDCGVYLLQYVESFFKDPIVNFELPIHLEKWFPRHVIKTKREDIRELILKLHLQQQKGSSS
# SENP8 conf = SENP8 protease inhibitors, retest, confirmation, biochemical, luminescence, single concentration. shares compounds with SENP7 block. Recombinant SENP8, Z-RLRGG-aminoluciferin luminescence, 60 min. inhibition, % at 12.5 µM. hit rate 40% among 6,200;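 active = mean inhibition across replicates above about 50%, limit read from the data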
# SENP6 confirm = SENP6 protease inhibitors, confirmation, biochemical, luminescence, single concentration; shares compounds with SENP7 block; recombinant SENP6, Z-RLRGG-aminoluciferin luminescence; inhibition, % at 12.5 µM; hit rate 58% among 6,200
# SENP7 conf = SENP7 protease inhibitors, retest, confirmation, biochemical, luminescence, single concentration. hit rate 69% among 6,200. inhibition, % at 12.5 µM. shares compounds with SENP7 block. recombinant SENP7, Z-RLRGG-aminoluciferin luminescence, 40 min
# Casp3 SENP sel = caspase-3 protease inhibitors, confirmation, selectivity assay for SENP inhibitor project, biochemical, single concentration; shares compounds with SENP7 block; purified caspase-3, Z-DEVD-aminoluciferin luminescence, 60 min; inhibition, % at 12.5 µM; hit rate 60% among 6,200;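 active = mean inhibition above about 50%, limit read from the data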
# Target sequence (P42574 28-227 limits assumed): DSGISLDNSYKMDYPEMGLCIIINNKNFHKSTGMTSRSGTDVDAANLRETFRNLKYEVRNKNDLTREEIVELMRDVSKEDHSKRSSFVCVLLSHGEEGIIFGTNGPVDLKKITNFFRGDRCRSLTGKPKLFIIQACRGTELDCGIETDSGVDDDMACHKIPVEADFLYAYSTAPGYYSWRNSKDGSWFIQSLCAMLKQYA
# Luc interf = interferes with luciferase luminescence in SENP counter-screen | shares compounds with SENP7 block | Pre-incubated SENP8/Z-RLRGG-aminoluciferin, luciferase luminescence interference | inhibition, % at 12.5 µM | hit rate 39% among 6,200;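 active = mean inhibition above about 50% when retested at one dose, limit read from the data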
# A number is an active result; - = inactive; . = no result shown; ! = not active in a repeat. Hits are enriched below; roughly 2.5% of the tested compounds scored in any of these assays.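 The calls were made as follows, unless noted: active = mean inhibition above about 50% in the one-dose retest (limit read from the data); inactive = the rest.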
SMILES,SENP8 block-1,SENP8 block-2,SENP6 block,SENP1 inh,SENP7 block,SENP8 conf,SENP6 confirm,SENP7 conf,Casp3 SENP sel,Luc interf
CC(C)(C)c1ccc(C(=O)NNc2cc(N3CCOCC3)nc(N3CCOCC3)n2)cc1,-,-,-,-,-,.,.,.,.,.
COC(=O)c1ccsc1NC(=O)CCc1ccccc1,87,-,88,-,87,90,91,100,91,66
CC1=C(C(=O)N(C)C)CC(CC(=O)NC(c2ccccc2)c2ccccc2)C(=O)N1CCC1=CCCCC1 (stereo not drawn),.,-,.,-,.,.,.,.,.,.
Cc1cc2c(cc1C)NC(=O)C(C)CN2 (stereo not drawn),.,-,.,-,.,.,.,.,.,.
CNC(=O)c1c(NC(=O)c2cccc(C)c2)sc2c1CCC2,-,-,-,-,-,.,.,.,.,.
CCN(CC)CCC(O)(c1ccc2c(c1)OCO2)c1cc(OC)c(OC)c(OC)c1 (stereo not drawn),.,-,.,-,.,.,.,.,.,.
Cc1cc(C)cc(NC(=O)c2cc(C)nc3ccccc23)c1,-,-,-,-,-,.,.,.,.,.
COc1ccc(-c2cn(Cc3ccc4ccccc4c3)nn2)cc1,-,-,-,-,-,.,.,.,.,.
CCOC(=O)[C@]12CCC=C1N(Cc1ccc3c(c1)OCO3)C(=O)[C@H](CC(=O)N1CCN(C(=O)c3ccco3)CC1)C2,.,-,.,-,.,.,.,.,.,.
O=C1Nc2ccccc2SC1=Cc1ccccc1,.,-,.,-,.,.,.,.,.,.
N/C(=N\OC(=O)CCCc1ccccc1)c1ccccn1,-,-,50.1,-,-,-,-,72.6,72.9,53.9
CCOc1ccc(S(=O)(=O)N2CCN(C(=O)CCOc3ccccc3C)CC2)cc1,-,-,-,-,-,.,.,.,.,.
Cc1cccc(/C=N/NC(=O)c2cc(-c3cccnc3)nc3c2c(C)nn3-c2ccccc2)c1,-,-,-,-,77,-,-,-,-,-
COc1ccc(/C(C)=N/Nc2nncc3ccccc23)cc1,-,-,-,-,74.7,-,-,-,-,-
C=CCN1C=C/C(=C\C=C(C#N)C#N)c2ccccc21,-,-,-,-,-,.,.,.,.,.
O=c1c2ccccc2cnn1-c1ccc(Cl)nn1,-,-,-,-,-,.,.,.,.,.
CCOC(=O)c1c(C)n(CC(O)CN(C)C)c2cc(Br)c(OC)cc12 (stereo not drawn),-,-,-,-,-,.,.,.,.,.
Cc1ccc2nc(-c3ccc(N)cc3)sc2c1,95,-,95,-,98,96,98,102,92,-
COc1cccc(-c2nnc(-c3ccccc3[N+](=O)[O-])o2)c1,-,-,-,-,50,-,-,67,-,-
Cc1nonc1C(=O)N/N=C/c1ccc([N+](=O)[O-])o1,-,-,-,-,-,.,.,.,.,.
CNC(=O)Nc1ccc(C2SCCS2)cc1,-,-,-,-,-,.,.,.,.,.
NS(=O)(=O)c1ccc2nc(NC(=O)Nc3ccccc3F)sc2c1,59,-,76,-,59,69,71,90,58,76
CCC(=O)N1CCC1(C)C(=O)Nc1cccc2c1CCCC2 (stereo not drawn),.,-,.,-,.,.,.,.,.,.
CN(C(=O)COC(=O)c1cccnc1Nc1cccc(C(F)(F)F)c1)C1CCS(=O)(=O)C1 (stereo not drawn),-,-,-,-,-,.,.,.,.,.
COc1c(/C=N/NC(N)=S)c(C)nn1-c1ccccc1,70,-,-,-,-,-,-,-,-,-
SMILES,SENP8 block-1,SENP8 block-2,SENP6 block,SENP1 inh,SENP7 block,SENP8 conf,SENP6 confirm,SENP7 conf,Casp3 SENP sel,Luc interf
O=c1nc(Nc2ccccc2)oc2ccccc12,-,-,-,-,-,.,.,.,.,.
COc1ccccc1NC(=O)C(=O)Nc1ccc2c(c1)N(C(=O)C1CC1)CCC2,-,-,-,-,56.1,-,-,-,-,-
Fc1ccc(NC(=S)N2N=CCC2c2ccccc2)cc1 (stereo not drawn),-,-,58.5,-,-,-,-,66.5,-,-
COc1ccccc1C=NN1C(=O)CSC1=S,.,-,.,-,.,.,.,.,.,.
Cc1ccc2nc(-c3ccc(NC(=O)c4ccco4)cc3)[nH]c2c1,-,-,50.7,-,-,-,-,64.0,-,-
CCN(CC)Cc1cc(C(=O)O)c(C)o1,-,-,-,-,-,.,.,.,.,.
CCc1sc(C(=O)Nc2nccs2)cc1C,68,-,80,-,80,83,81,96,79,-
COc1cc(N(C)C)ccc1[C@]1(O)C(=O)N(C)c2ccc(Br)cc21,.,-,.,-,.,.,.,.,.,.
CCOc1ccc(S(=O)(=O)NCCC(=O)NCC(c2ccc(OC)cc2)N2CCCC2)cc1 (stereo not drawn),-,-,-,-,-,.,.,.,.,.
Cc1ccc2c(c1)Sc1c(ccc3ccccc13)N2,56,-,80,-,-,-,-,-,-,-
Cc1nc(NC(=O)c2ccccc2)sc1C,78,-,90,-,92,90,91,100,95,89
Cc1cc(C(=O)N/N=C2\CC(=O)c3ccccc32)c(C)n1-c1ccccc1,54,-,-,-,-,-,-,-,-,-
Cc1ccnc(NC(=O)c2cc3ccccc3oc2=O)c1,82,-,72,-,95,-,-,-,55,-
Clc1ccc(-c2nnc(NC3=NCCCCC3)o2)cc1,80,-,73,-,88,-,-,57,-,-
N/C(=N\OC(=O)c1ccccc1Cl)c1ccccc1,95.2,-,94.4,-,98.5,96.7,98.7,102.8,96.9,95.6
Cc1cccc(-n2ncc3c(N4CCC(C)CC4)ncnc32)c1,54,-,61,-,-,60,59,83,-,-
